Measured values taken from publication PMC2266615 (The Journal of General Physiology, 2005).
Like-named read-outs stand apart in the source and are kept apart here. One block for each compound: values may come before it. The star is where a group is joined. acrylodan = 6-acryloyl-2-dimethylaminonaphthalene, CN(C)c1ccc2cc(C(=O)CC*)ccc2c1

What was measured:
calmodulin (Ca/CaM) = calmodulin (Ca/CaM) (Homo sapiens, UniProt P0DP23); test: Ca/CaM binding by competition with PC/PS vesicles; design: species or system bovine brain and human brain; conditions: 2:1 PC/PS LUVs, 100 mM KCl, 1 mM MOPS, pH 7.0, 100 μM EGTA + 120 μM Ca2+; trace peptide ~5 nM; centrifugation; fit of Eq. 2
Outline: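 Trace (~5 nM) [3H]NEM-labelled test peptide mixed with 100-nm sucrose-loaded 2:1 PC/PS LUVs (total lipid 2 × 10−5 M; repeats with 3:1 PC/PS) and varied bovine or human brain CaM. Spun 100,000 g for 1 h. Percent bound from supernatant/pellet counts; KCaM from a competition equation (Eq. 2) fit.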

A431 cells = conditions: ref Hughes et al., 1991, cited from earlier work; for intracellular [Ca2+]: EGF
hepatocytes = conditions: EGF, in the next 2–3 min, ref Nojiri and Hoek, 2000; cited from earlier work
ErbB1 [1] = conditions: membranes and solubilized form; ref Davis et al., 1988; cited from earlier work
ErbB1 [2] = conditions: ref Li et al., 2004a, cited from earlier work; for steady-state ErbB1 autophosphorylation: times >20 min; for initial peak of ErbB1 autophosphorylation: two other cell types
ErbB1 [3] = conditions: ref Li et al., 2004a; cited from earlier work
[4] = molecular target: ErbB1(645–660) peptide with a phosphorylated Thr654 (human (from the printed accession P00533)); test: centrifugation of vesicles
[5] = effect of added agents on binding of ErbB1; conditions: 2 μM sphingosine; PC/PS vesicles
ErbB1 [6] = conditions: A431 cells, 5 min after EGF; ref Friedman et al., 1989; cited from earlier work
ErbB1 [7] = conditions: cardiac fibroblasts; ref Murasawa et al., 1998; cited from earlier work
ErbB1 [8] = test: EGF-mediated ErbB1 autophosphorylation in Cos1 cells; type: cell-based
[9] = type: binding; conditions: for rate of removal from vesicles by Ca/CaM: 2 μM Ca/CaM
Outline: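 Stopped-flow fluorescence mixing of two solutions. The second holds 0.5–7 μM CaM with 50 μM CaCl2. Both contain 100 mM KCl and 1 mM MOPS, pH 7.0. Time constants τ come from exponential fluorescence rise; the transfer rate constant is the slope of 1/τ against [CaM].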

[10] = extrapolated from peptide binding, [lipid]eff > 10^−2 M

- Ca/CaM Association Constant (KCaM) (calmodulin (Ca/CaM)): 3e+06 M⁻¹
Compound: ErbB3(667–683): peptide corresponding to the juxtamembrane region of ErbB3 (Ac-CRGRRIQNKRAMRRYLER-NH2; not fully specified (residue 1))

Compound: epidermal growth factor [EGF]
- increase of intracellular [Ca2+] (A431 cells; 30 nM EGF, ∼5 min): about fivefold
- intracellular [Ca2+] (A431 cells; 5 min): 600 nM
- intracellular [Ca2+] (A431 cells; by 15 min): 150 nM
- intracellular [Ca2+] (hepatocytes): 150 nM
- ErbB1 activation (ErbB1 [1]): can activate ErbB1 both in membranes and in solubilized form

Compound: NCCCCNS(=O)(=O)c1ccc2ccccc2c1 [W-12]
- steady-state ErbB1 autophosphorylation (ErbB1 [2]): not the steady-state value
- initial peak of ErbB1 autophosphorylation (ErbB1 [2]): inhibit the initial peak
- tyrosine kinase activity of purified ErbB1 (ErbB1 [3]): do not inhibit

- fold reduction of KCaM against the unphosphorylated peptide [4]: 20 fold
Compound: calcium/calmodulin (from UniProt P0DP23 1-149) (natural protein)

- ErbB1(645–660) peptide desorbed from vesicles [5]: 75%
Compound: CCCCCCCCCCCCC/C=C/[C@@H](O)[C@@H](N)CO [sphingosine]

Compound: C/C=C(/C)C(=O)O[C@H]1C(C)=C2[C@H]([C@@H]1OC(=O)CCCCCCC)[C@@](C)(OC(C)=O)C[C@H](OC(=O)CCC)[C@@]1(O)[C@H]2OC(=O)[C@@]1(C)O [thapsigargin]
- receptor autophosphorylation (ErbB1 [6]): inhibit receptor autophosphorylation

- Ca/CaM Association Constant (KCaM) (calmodulin (Ca/CaM)): 2e+07 M⁻¹
Compound: ErbB4(676–692): peptide corresponding to the juxtamembrane region of ErbB4 (Ac-CRRKSIKKKRALRRFLET-NH2; not fully specified (residue 1))

Compound: NCCCCNS(=O)(=O)c1ccc2c(Cl)cccc2c1 [W-13]
- steady-state ErbB1 autophosphorylation (ErbB1 [2]): not the steady-state value
- initial peak of ErbB1 autophosphorylation (ErbB1 [2]): inhibit the initial peak
- tyrosine kinase activity of purified ErbB1 (ErbB1 [3]): do not inhibit

Compound: CC(=O)OCOC(=O)CN(CC(=O)OCOC(C)=O)c1ccccc1OCCOc1ccccc1N(CC(=O)OCOC(C)=O)CC(=O)OCOC(C)=O [BAPTA-AM]
- angiotensin II–stimulated ErbB1 transactivation (ErbB1 [7]): inhibit

Compound: NCCCCCCNS(=O)(=O)c1cccc2c(Cl)cccc12 [W-7]
- ErbB1 receptor levels (ErbB1 [8]; 20–50 μM W-7, anti-ErbB1 reprobe): did not affect receptor levels
- inhibition of EGF-mediated ErbB1 tyrosine phosphorylation (ErbB1 [8]; 20–50 μM for 30 min, then 100 ng/ml EGF 10 min, Western blot 4G10): dose-dependent inhibition
- steady-state ErbB1 autophosphorylation (ErbB1 [2]): not the steady-state value
- initial peak of ErbB1 autophosphorylation (ErbB1 [2]): inhibit the initial peak
- tyrosine kinase activity of purified ErbB1 (ErbB1 [3]): do not inhibit
- angiotensin II–stimulated ErbB1 transactivation (ErbB1 [7]): inhibit

- Ca/CaM Association Constant (KCaM) (calmodulin (Ca/CaM)): 6e+07 M⁻¹
Compound: ErbB2(676–692): peptide corresponding to the juxtamembrane region of ErbB2 (Ac-CKRRQQKIRKYTMRRLLQ-NH2; not fully specified (residue 1))

Compound: acrylodan-labeled ErbB1(645–660): ErbB1(645–660) labeled with acrylodan (Ac-C(acrylodan)RRRHIVRKRTLRRLLQ-NH2; SMILES CC[C@H](C)[C@H](NC(=O)[C@H](Cc1c[nH]cn1)NC(=O)[C@H](CCCNC(=N)N)NC(=O)[C@H](CCCNC(=N)N)NC(=O)[C@H](CCCNC(=N)N)NC(=O)[C@H](CSCCC(=O)c1ccc2cc(N(C)C)ccc2c1)NC(C)=O)C(=O)N[C@H](C(=O)N[C@@H](CCCNC(=N)N)C(=O)N[C@@H](CCCCN)C(=O)N[C@@H](CCCNC(=N)N)C(=O)N[C@H](C(=O)N[C@@H](CC(C)C)C(=O)N[C@@H](CCCNC(=N)N)C(=O)N[C@@H](CCCNC(=N)N)C(=O)N[C@@H](CC(C)C)C(=O)N[C@@H](CC(C)C)C(=O)N[C@@H](CCC(N)=O)C(N)=O)[C@@H](C)O)C(C)C)
- rate of removal from vesicles by Ca/CaM ([9]; 10% PS): 100 s⁻¹
- rate of removal from vesicles by Ca/CaM ([9]; 15% PS): 10 s⁻¹
- transfer rate constant (slope of 1/τ vs. [CaM]) ([9]; 85:15 PC/PS vesicles (15% PS)): 5e+06 M⁻¹ s⁻¹
- lifetime of peptide on vesicles ([9]; 85:15 PC/PS vesicles, without Ca/CaM): ~0.3 s

- ratio of bound/free = K[lipid]eff [10]: > 100
- time bound to the plasma membrane (tethered region) [10]: > 99%
Compound: 645–660 region of ErbB1: tethered 645–660 region of ErbB1 (RRRHIVRKRTLRRLLQ; UniProt P00533 669-684, looked up, fragment)
